The source made the active and inactive calls. No cut-off for these calls is given here. Positions of bridges follow the written chain, without caps; N, C: chain ends. Residues, ends and D or L forms follow the SMILES beside them.
Key:
NCI-H69 [1] = assay: Cytotoxicity against human H69 cells up to 2 uM after 5 to 6 days by real time cell proliferation assay; format: cell-based
Mus musculus = assay: Wound healing activity in BALB/c mouse assessed as biopsy punch-induced wound closure at 56 pmol administered topically daily as 1.5% methyl cellulose gel for 4 days measured on day 4 post last dose relative to control; format: functional
Method in brief: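 Female BALB/c mice, 11−12 weeks, 19−23 g, groups of 4−5. Under ip xylazine 16 mg/kg and ketamine 80 mg/kg, a 5 mm biopsy punch made a skin-deep scalp wound (~0.2 cm2). Betadine was applied first. Then 56 pmol in 50 μL 1.5% methylcellulose gel was applied daily, days 0−4. Healing at day 4 expressed relative to PBS vehicle.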

[2] = tested on: H69 cholangiocyte cell line (Homo sapiens); assay: Induction of human H69 cell growth at 400 nM after 5 to 6 days by real time cell proliferation assay relative to control
NCI-H69 [3] = assay: Induction of human H69 cell growth at 2 uM after 5 to 6 days by real time cell proliferation assay relative to control; format: functional
Method in brief: (§1)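 H69 SV40-transformed human cholangiocytes, seeded 1500 cells/well in complete media and grown overnight, then washed with PBS and held ≥6 h in low-nutrient medium (0.5% FCS, 1/20 growth factors). Single treatment added at 10× stock. Impedance cell index read hourly for 5−6 days and normalized to pre-treatment. Proliferation ratio taken at day 4 versus control (tropomyosin-derived 20-residue peptide for peptides; thioredoxin for recombinant protein). Two-Way ANOVA with Dunnett's correction.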

NCI-H69 [4] = assay: Induction of human H69 cell growth at 400 nM after 5 to 6 days by real time cell proliferation assay relative to control; format: functional; method in brief: as §1
NCI-H69 [5] = assay: Induction of human H69 cell growth up to 2 uM after 5 to 6 days by real time cell proliferation assay; format: functional, cell-based; method in brief: as §1
NCI-H69 [6] = assay: Induction of human H69 cell growth at 32 nM after 5 to 6 days by real time cell proliferation assay relative to control; format: functional; method in brief: as §1

Structure (SMILES)	Activity (NCI-H69 [1])	Activity (Mus musculus)	Activity [2]	Activity (NCI-H69 [3])	Activity (NCI-H69 [4])	Activity (NCI-H69 [5])	Activity (NCI-H69 [6])
CC(C)C[C@@H]1NC(=O)CNC(=O)[C@H](CCCNC(=N)N)NC(=O)[C@H](C)NC(=O)[C@@H]2CSSC[C@H](N)C(=O)N3CCC[C@H]3C(=O)N[C@@H](CC(=O)O)C(=O)N3CCC[C@H]3C(=O)N[C@@H](C(C)C)C(=O)N[C@@H](Cc3ccc(O)cc3)C(=O)N[C@@H]([C@@H](C)O)C(=O)N[C@@H](CSSC[C@@H](C(=O)O)NC(=O)CNC(=O)[C@H](Cc3ccc(O)cc3)NC(=O)CNC(=O)[C@H](Cc3cnc[nH]3)NC1=O)C(=O)N[C@@H](CCCNC(=N)N)C(=O)N1CCC[C@H]1C(=O)NCC(=O)N[C@@H](CCC(N)=O)C(=O)N[C@@H]([C@@H](C)O)C(=O)N2 (H-CPDPVYTCRPGQTCARGLHGYGC-OH; disulfide 1-14, 8-23)	Non-Toxic	37 - 41%	inactive	14 - 25%	–	–	–
CC[C@H](C)[C@H](NC(=O)[C@@H]1CCCN1C(=O)[C@H](CCC(N)=O)NC(=O)[C@H](CC(C)C)NC(=O)[C@@H](NC(=O)[C@H](CC(=O)O)NC(=O)[C@@H](N)CCSC)[C@@H](C)O)C(=O)N[C@@H](CCCNC(=N)N)C(=O)N[C@@H](CO)C(=O)N1CCC[C@H]1C(=O)N[C@@H](CO)C(=O)N[C@H]1CSSC[C@@H]2NC(=O)[C@H]([C@@H](C)O)NC(=O)[C@H](CCC(N)=O)NC(=O)CNC(=O)[C@@H]3CCCN3C(=O)[C@H](CCCNC(=N)N)NC(=O)[C@H](CSSC[C@@H](C(=O)N[C@@H](C)C(=O)O)NC(=O)CNC(=O)[C@H](Cc3ccc(O)cc3)NC(=O)CNC(=O)[C@H](Cc3cnc[nH]3)NC(=O)[C@H](CC(C)C)NC(=O)CNC(=O)[C@H](CCCNC(=N)N)NC(=O)[C@H](C)NC2=O)NC(=O)[C@H]([C@@H](C)O)NC(=O)[C@H](Cc2ccc(O)cc2)NC(=O)[C@H](C(C)C)NC(=O)[C@@H]2CCCN2C(=O)[C@H](CC(=O)O)NC(=O)[C@@H]2CCCN2C1=O (H-MDTLQPIRSPSCPDPVYTCRPGQTCARGLHGYGCA-OH; disulfide 12-25, 19-34)	Non-Toxic	37 - 41%	–	14 - 25%	9%	–	–
CSCC[C@H](NC(=O)[C@@H]1CCCN1C(=O)[C@H](C)NC(=O)[C@@H]1CSSC[C@@H]2NC(=O)[C@H]([C@@H](C)O)NC(=O)[C@H](Cc3ccc(O)cc3)NC(=O)[C@H](C(C)C)NC(=O)[C@@H]3CCCN3C(=O)[C@H](CC(=O)O)NC(=O)[C@@H]3CCCN3C(=O)[C@@H](NC(=O)[C@H](CO)NC(=O)[C@@H]3CCCN3C(=O)[C@H](CO)NC(=O)[C@@H](N)CCCNC(=N)N)CSSC[C@H](NC(=O)[C@H]([C@@H](C)O)NC(=O)[C@H](CCC(N)=O)NC(=O)CNC(=O)[C@@H]3CCCN3C(=O)[C@H](CCCNC(=N)N)NC2=O)C(=O)N[C@@H](C)C(=O)N[C@@H](CCCNC(=N)N)C(=O)NCC(=O)N[C@@H](CC(C)C)C(=O)N[C@@H](Cc2cnc[nH]2)C(=O)NCC(=O)N[C@@H](Cc2ccc(O)cc2)C(=O)NCC(=O)N1)C(=O)N[C@@H](CC(=O)O)C(=O)O (H-RSPSCPDPVYTCRPGQTCARGLHGYGCAPMD-OH; disulfide 5-18, 12-27)	–	26 - 41%	inactive	–	–	–	–
CC[C@H](C)[C@H](NC(=O)[C@@H](N)C(C)C)C(=O)N[C@@H](Cc1cnc[nH]1)C(=O)N[C@H]1CSSC[C@@H]2NC(=O)[C@H]([C@@H](C)O)NC(=O)[C@H]([C@@H](C)O)NC(=O)CNC(=O)[C@H](CC(=O)O)NC(=O)[C@@H]3CCCN3C(=O)[C@H](CSSC[C@@H](C(=O)N[C@@H](C)C(=O)N3CCC[C@H]3C(=O)N[C@@H](Cc3ccccc3)C(=O)N[C@@H](CO)C(=O)O)NC(=O)[C@H](Cc3ccc(O)cc3)NC(=O)[C@H](Cc3c[nH]c4ccccc34)NC(=O)[C@H](C(C)C)NC(=O)CNC(=O)[C@H](Cc3ccc(O)cc3)NC(=O)[C@@H]3CCCN3C(=O)[C@H](CO)NC(=O)[C@H](CC(C)C)NC(=O)[C@H](C)NC2=O)NC(=O)[C@H]([C@@H](C)CC)NC(=O)[C@H]([C@@H](C)O)NC(=O)[C@H](C)NC(=O)[C@H](C)NC(=O)[C@H](CC(=O)O)NC1=O (H-VIHCDAATICPDGTTCALSPYGVWYCAPFS-OH; disulfide 4-16, 10-26)	–	–	–	–	–	inactive	9%

From ChEMBL document CHEMBL4049448, “Development of a Potent Wound Healing Agent Based on the Liver Fluke Granulin Structural Fold” (J Med Chem, 2017)
